Data on 18 compounds can be found in PubChem BioAssay.

Assay [1] in a line: S. cerevisiae growth inhibition in permissive medium (OD615), pilot counter-assay for S. cerevisiae lifespan shortening project, permissive growth control (AID 705;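 active means growth inhibition above 25% in both replicates, a cutoff set 3 SD above the mean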). Particulars: OD615, 24 h, at 10 µM, active compounds read high. In outline: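 assay system = Saccharomyces cerevisiae strain carrying genetically modified DeaD replicative-lifespan system | medium = SC raffinose/galactose permissive medium | dosing = 10 µM single dose, 0.25% DMSO | schedule = 24 h compound exposure at 30 °C after 4 h pre-growth | measured by = OD at 615 nm | read-out basis = growth inhibition from lowered OD615 after 24 h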

A short description of assay [2]: S. cerevisiae growth inhibition in restrictive medium, OD615, pilot screen, restrictive growth control, yeast lifespan reduction project (AID 706;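 active means growth inhibition above a set limit, 3 SD over mean compound inhibition, in both replicates, cut at about 43% in these data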;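 further: modified DeaD lifespan yeast strain shifted to restrictive glucose medium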). Particulars: OD615, 48 h, at 10 µM, active compounds read high. Put shortly:
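Buffer or medium: CSMM-D glucose medium. Material: genetically modified Saccharomyces cerevisiae, DeaD replicative lifespan assay strain. Times: 48 h compound exposure at 30 °C. Measured by: optical density at 615 nm.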

Assay [3] is described as follows: doxorubicin toxicity protection in MRP-1 cells – H69AR cells, CellTiter-Glo, duplicate, MRP-1 activator project, pilot screen (AID 807).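 Further: compound pretreatment 18-22 h then 72 h combined with doxorubicin; 0% = doxorubicin alone and 100% = vehicle without doxorubicin.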 Particulars: H69AR viability with doxorubicin, CellTiter-Glo luminescence; at 10 µM; active compounds read high.
Assay [4] in a line: viability of HCT116 without oncogenic beta-catenin – human colon tumor cells, pilot screen (AID 823;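 active means cell viability at or below a set limit in both duplicate runs, the limit being the all-compound median minus 4 SD, cut at about 23% in these data, passing the limit was not always enough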;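 further: 0% = wells killed by 20 µM Hyamine and 100% = untreated DMSO cell wells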). As to conditions: HCT116 beta-catenin knockout viability, CellTiter-Glo, 60 h; at 10 µM; active compounds read low.
Assay [5] in a line: viability of PTEN-null HCT116 cells – cell-based, HCT116 clonal line, CellTiter-Glo, pilot screen (AID 824;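 active means viability at or below 27.92% in each of two runs, the all-compound median minus 4 SD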;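 further: 0% = 20 µM Hyamine control and 100% = vehicle cell control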). Particulars: HCT116 PTEN-deleted viability, 60 h, at 10 µM, active compounds read low.
Assay [6] can be described thus: RAM pathway blockade in budding yeast – dse1pr::URA3 reporter, 5-FOA selection, pilot screen (AID 869;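 active means inhibition over a set limit, the all-compound mean plus 3 SD, in both replicate runs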;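 further: 0% = DMSO wells with no growth and 100% = 10 µM 1-NA-PP1 with full growth; RAM network block rescues cells from 5-FOA so hits raise OD615 growth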). As to conditions: S. cerevisiae dse1pr::URA3 5-FOA growth, OD615, 2 d; at 10 µM; active compounds read high; strain carries analog-sensitive mutant Cbk1 kinase.
Assay [7] can be described thus: RAM signaling pathway blockade in yeast – S. cerevisiae, Pdr1DBD-CYC8 efflux-inhibited sensitized strain, primary screen (AID 1298;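 active means RAM network inhibition above 8.4% in each of two replicates, 3 SD over the compound average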;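 further: 0% = DMSO untreated cells without growth and 100% = 10 µM 1-NA-PP1 full growth; higher means more yeast growth rescued from 5-FOA killing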). As to conditions: S. cerevisiae cbk1-as DSE1-URA3 strain, 5-FOA growth OD615, 2 d; at 50 µM; active compounds read high.

The structures appear in SMILES notation. Unmarked numbers belong to inactive results. Results filed as inconclusive are left out. Activity calls are given as the source filed them.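 How the source made its calls, unless noted: active means viability increase at or above a cutoff of the median across tested compounds plus 3 SD (cut at about 8.5% in these data, passing the limit was not always enough); inconclusive means some gains above the cutoff, reason not given; inactive means the rest.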

Regarding `O=C(CCS(=O)(=O)c1ccccc1)Nc1nccs1`, the growth inhibition in assay [1] is -13.9%; in assay [2], -10.5%. Also, the viability increase in assay [3] is -8.48%. In addition, the viability was 62.2% in assay [4] and 72.7% in assay [5]. Besides, in assay [6], the inhibition was 1.48%. Moreover, in assay [7], the RAM network inhibition was 5.64%.

As for `CC1CC(C)CN(C(=O)CSc2nnc(-c3ccc(Cl)s3)o2)C1` (stereo unspecified), the growth inhibition in assay [1] was -4.71%; in assay [2], -6.08%. In addition, the viability increase in assay [3] was 2.04%. For the same compound, the viability is 96.5% in assay [4] and 92.4% in assay [5]. Moreover, in assay [6], the inhibition is 0.75%. Moreover, the RAM network inhibition in assay [7] was 2.52%.

As to `COC(=O)NCC(c1cccnc1)N1CCN(c2ccccc2)CC1` (stereo unspecified), the growth inhibition in assay [1] was -3.09%; in assay [2] it was -0.34%. The viability increase in assay [3] was 0.41%. In addition, the viability in assay [4] was 91.3%; in assay [5], 96.8%. In addition, the inhibition in assay [6] is 0.355%. In addition, the RAM network inhibition in assay [7] was -1.35%.

As for `CC(C)CC(NS(=O)(=O)c1ccc2c(c1)oc(=O)n2C)C(=O)N1CC=C(c2ccccc2)CC1` (stereo unspecified), the figures for the growth inhibition in assay [1] and in assay [2] were -18.2% and -14.5%, respectively. In addition, the viability increase in assay [3] was -3.44%. For the same compound, the viability in assay [4] was 85.9%; in assay [5], 83.3%. The inhibition in assay [6] was 0.535%. In assay [7], the RAM network inhibition is 6.89%.

In the case of `CC1CCCN(C(=O)CNC(=O)Cn2ccc3ccccc3c2=O)C1` (stereo unspecified), the growth inhibition was -10.8% in assay [1] and -1.01% in assay [2]. The viability increase in assay [3] was -1.73%. Moreover, the viability is 99.5% in assay [4] and 94.5% in assay [5]. For the same compound, in assay [6], the inhibition was 2.08%. Also, the RAM network inhibition in assay [7] was 2.25%.

As for `CC(c1ccccc1)C1C(C#N)=C(N)OC2=C1C(=O)CC(C)(C)C2` (stereo unspecified), the growth inhibition was -6.48% in assay [1] and -7.79% in assay [2]. Moreover, the viability increase in assay [3] is -5.71%. Moreover, the viability in assay [4] is 78.4%; in assay [5], 78.9%. Moreover, the inhibition in assay [6] was 1.78%. Moreover, in assay [7], the RAM network inhibition is 25.6% (active).

As to `Cc1cc(C)n2nc(S(=O)(=O)NC3CCCCC3)nc2n1`, the results for the growth inhibition in assay [1] and in assay [2] were -7.41% and -7.9%, respectively. Moreover, the viability increase in assay [3] was -0.66%. In addition, the viability in assay [4] is 103%; in assay [5], 98.5%. Besides, the inhibition in assay [6] was 1.06%. The RAM network inhibition in assay [7] is -0.89%.

With `C(=C\c1ccccc1)/CSc1nnc(-c2cccnc2)o1`, the growth inhibition in assay [1] is 8.71%; in assay [2] it was 32.7%. Moreover, the viability increase in assay [3] is 0.3%. In addition, the viability in assay [4] is 99.9%; in assay [5], 93.1%. Besides, in assay [6], the inhibition was 0.04%. In addition, the RAM network inhibition in assay [7] is 0.25%.

Consider `C=CCSc1nnc2c(n1)OC(c1cccnc1)Nc1ccccc1-2` (stereo unspecified), for which the growth inhibition is 8.11% in assay [1] and 13.7% in assay [2]. Further, the viability increase in assay [3] is -2.34%. Besides, the viability in assay [4] was 95.5%; in assay [5] it was 88%. The inhibition in assay [6] is 1.75%. Further, the RAM network inhibition in assay [7] was 1.38%.

As to `CCC(C)NC(=O)c1ccc(CS(=O)(=O)c2ccc(OC)cc2)o1` (stereo unspecified), the growth inhibition in assay [1] is 4.79%; in assay [2], -1.07%. Moreover, in assay [3], the viability increase is -1.33%. Further, the figures for the viability in assay [4] and in assay [5] were 104% and 93.2%, respectively. The inhibition in assay [6] was 0.73%. In addition, the RAM network inhibition in assay [7] was -2.32%.

On to `O=C(Cn1cnc2c(nnn2-c2cccc(Cl)c2)c1=O)N1CCOCC1`, for which the values for the growth inhibition in assay [1] and in assay [2] were -0.49% and -4.46%, respectively. In assay [3], the viability increase is -0.35%. In addition, the viability in assay [4] was 92.5%; in assay [5], 96.4%. Further, in assay [6], the inhibition is 1.79%. For the same compound, in assay [7], the RAM network inhibition is 1.56%.

As to `C=CCn1c(CCCNC(=O)CCC)nc2ccccc21`, the growth inhibition was 2% in assay [1] and 0.97% in assay [2]. For the same compound, in assay [3], the viability increase is -0.01%. Moreover, the viability in assay [4] was 99.4%; in assay [5], 103%. Also, the inhibition in assay [6] is -0.095%. Besides, in assay [7], the RAM network inhibition is 4.24%.

In the case of `Cc1nnc(Sc2nc3c(c(=O)[nH]c(=O)n3C)n2CCc2ccccc2)s1`, the growth inhibition in assay [1] was -17.6%; in assay [2], -13.6%. Moreover, in assay [3], the viability increase was -0.89%. For the same compound, the viability was 102% in assay [4] and 100% in assay [5]. The inhibition in assay [6] was 0.16%. For the same compound, the RAM network inhibition in assay [7] is 8.3%.

For `CCOCCCNC(=O)C(NC(=O)C1CCC(=O)N1)c1ccc(C)cc1` (stereo unspecified), the growth inhibition is -2.92% in assay [1] and -1.24% in assay [2]. The viability increase in assay [3] was -0.58%. For the same compound, the viability in assay [4] was 109%; in assay [5], 98.8%. Also, the inhibition in assay [6] was 1.03%. In addition, the RAM network inhibition in assay [7] is 5.24%.

In the case of `CCN(CC)CCNC(=O)Cn1cnc2sc(C)c(S(=O)(=O)N3CCOCC3)c2c1=O`, the results for the growth inhibition in assay [1] and in assay [2] were 6.37% and 4.68%, respectively. Moreover, in assay [3], the viability increase is -1.11%. The viability in assay [4] is 99%; in assay [5], 99.3%. Moreover, in assay [6], the inhibition was 0.39%. Moreover, the RAM network inhibition in assay [7] is 6.22%.

As for `CC(=O)Nc1sc(C)c(C)c1CN1CCN(S(=O)(=O)c2ccccc2)CC1`, the growth inhibition in assay [1] is -1.31%; in assay [2] it was -23.5%. Besides, the viability increase in assay [3] is -2.28%. The viability in assay [4] was 88.5%; in assay [5], 85%. In addition, in assay [6], the inhibition is -0.365%. The RAM network inhibition in assay [7] was 1.74%.

Consider `CCOC(=O)N1CCN(C(=O)C2CC(c3ccc(F)cc3)=NO2)CC1` (stereo unspecified), for which the growth inhibition was -5.22% in assay [1] and -10.9% in assay [2]. The viability increase in assay [3] was 1.33%. Besides, the viability was 104% in assay [4] and 108% in assay [5]. Also, the inhibition in assay [6] was 0.815%. The RAM network inhibition in assay [7] is 2.2%.

`CCOC(=O)c1c(C)n(C)c2ccc(OCC(O)CN(CC)CC)cc12` (stereo unspecified): the growth inhibition in assay [1] is -9.63%; in assay [2], -1.99%. Also, the viability increase in assay [3] was -4.23%. Besides, the viability in assay [4] was 77.6%; in assay [5] it was 81.5%. For the same compound, the inhibition in assay [6] is 1.71%. The RAM network inhibition in assay [7] is -0.57%.
